# Screening results as filed in PubChem.
# SENP1 FRET inh – inhibitors of human SENP1 SUMO protease catalytic domain | Q9P0U3 | recombinant SENP1 catalytic domain, CyPet-SUMO1-YPet FRET cleavage | inhibition, % at 10 µM | actives 0.21% (n = 360,000) | AID 624204;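 active = inhibition at least 30% at 10 µM, raw YFP signal under a set limit, fluorescence ratio 0.5 to 1.5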;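 also: 0% = enzyme with DMSO and 100% = no enzyme wells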
# Target sequence (Q9P0U3 419-644 limits assumed): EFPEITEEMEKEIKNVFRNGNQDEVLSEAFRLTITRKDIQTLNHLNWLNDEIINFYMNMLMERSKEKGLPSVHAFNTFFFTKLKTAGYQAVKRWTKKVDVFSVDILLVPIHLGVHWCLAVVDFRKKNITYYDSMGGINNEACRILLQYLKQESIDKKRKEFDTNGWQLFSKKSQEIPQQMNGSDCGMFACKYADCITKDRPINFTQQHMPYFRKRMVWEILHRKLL
#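 Material – human SENP1 catalytic domain · Input – SENP1 enzyme, 20 pM final · Compound dosing – single concentration of 10 µM compound, 0.5% DMSO final · Timing – enzyme reaction for 50 min at room temperature, dark · Measured by – FRET fluorescence in CFP and YFP emission channels · Control set – no-enzyme wells low, DMSO-plus-enzyme wells high control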
# ADAM10 inh – inhibitors of human ADAM10 | O14672 | inhibition, % at 7 µM | actives 0.62% (n = 370,000) | recombinant ADAM10, EDANS/DABCYL FRET peptide cleavage, 3 h;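 active = inhibition above a per-campaign cutoff equal to the mean of compounds falling between control-based bounds plus 3 SD, cut at about 20% in these data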;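 also: 0% = DMSO wells while the 100% control is not disclosed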
# FAS-TE inh – inhibitors of human fatty acid synthase thioesterase domain; P49327; recombinant FAS-TE, OMFH fluorogenic substrate, fluorescence endpoint; inhibition, % at 15 µM; actives 0.67% (n = 360,000); AID 602261;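 active = compounds whose normalised, plate-corrected inhibition of enzyme fluorescence in the single-dose primary screen is 50% or more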;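 also: 0% = DMSO with enzyme and 100% = substrate without enzyme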
# ADAM17 inh – inhibitors of human ADAM17. inhibition, % at 6.95 µM. P78536. AID 720648. recombinant ADAM17, EDANS/DABCYL FRET peptide cleavage. actives 0.83% (n = 370,000);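 active = inhibition above the mean of compounds lying between control limits plus 3 SD, set per campaign, cut at about 8.5% in these data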;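 also: 0% = DMSO-only wells as the low control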
# ADAM10 confirm – human ADAM10 inhibition, confirmation; shares compounds with ADAM10 inh; actives 1% (n = 2,100); ADAM10 QFRET peptide cleavage, EDANS fluorescence; inhibition, % at 6.95 µM;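 active = inhibition above about 20% chosen separately for each screening run, limit read from the data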;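 also: 0% = DMSO wells and 100% = marimastat wells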
# ADAM17 counter – counter-screen for ADAM10 exosite inhibitors: inhibitors of human ADAM17. shares compounds with ADAM10 inh. ADAM17 QFRET peptide cleavage, EDANS fluorescence. inhibition, % at 6.95 µM. actives 0.5% (n = 2,100);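 active = mean triplicate inhibition above the solvent-only control wells' mean plus 3 SD, cut at about 12% in these data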;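 also: 0% = DMSO wells and 100% = marimastat wells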
# ADAM10 ctr – inhibits human ADAM10 in ADAM17 exosite counter-screen | shares compounds with ADAM17 inh | recombinant ADAM10, EDANS/DABCYL FRET peptide cleavage, 3 h | inhibition, % at 6.95 µM | actives 47% (n = 2,900);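 active = mean inhibition over the triplicate runs exceeds the activity threshold set in the earlier primary screen, cut at about 20% in these data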;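 also: 0% = DMSO wells and 100% = marimastat wells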
# ADAM17 confirm – human ADAM17 inhibition, confirmation; inhibition, % at 6.95 µM; recombinant ADAM17, EDANS/DABCYL QFRET peptide cleavage; actives 65% (n = 2,900); shares compounds with ADAM17 inh;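 active = mean inhibition across replicates above the hit cutoff set in the primary screen, cut at about 8.5% in these data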;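 also: 0% = DMSO wells and 100% = marimastat wells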
# * = called active by the depositor; . = no result shown. This is a sample that favours compounds with a hit; in the whole collection about 1.9% have one here.
SMILES,SENP1 FRET inh,ADAM10 inh,FAS-TE inh,ADAM17 inh,ADAM10 confirm,ADAM17 counter,ADAM10 ctr,ADAM17 confirm
Cc1ccc(NC(=O)Cc2ccc(Cl)c(Cl)c2)cc1S(=O)(=O)N(C)C,-4,28*,24,15*,3,1,17,9.6*
CC(C)NC(=O)N[C@@H]1C[C@@H]2O[C@@H](CO)CC[C@@H]2O[C@@H]1CCc1ccc(-c2ccc(F)cc2)cc1,.,2,.,2,.,.,.,.
Cc1ccc(C=Nn2c(-c3n[nH]c4c3CCC4)n[nH]c2=S)s1,.,-11,.,5,.,.,.,.
Cc1ccc([C@H]2C[C@H](n3cc(COC(=O)c4ccccc4)nn3)[C@@H](O)CN2Cc2cccs2)cc1,-4,24*,16,12*,6,2,12,9.2*
O=C(CNc1ccc(C(F)(F)F)cc1)Nc1cccc(S(=O)(=O)N2CCCCC2)c1,2,22*,29,9.8*,7,2,54*,27*
CC(C)C[C@H](NC(=O)c1nc[nH]c1C(=O)NCC(=O)OC(C)(C)C)C(=O)OC(C)(C)C,1,26*,10,13*,1,0,30*,15*
CCOc1cc(S(=O)(=O)NC2CCCC2)ccc1Cl,2,6,4,0,.,.,.,.
CC(C)(C)OC(=O)N1CCC(NC(=O)c2nc[nH]c2C(=O)NCC(=O)OCc2ccccc2)CC1,0,23*,-2,8.7*,-2,0,8,2
COc1ccc2c(c1)[C@@]1(NCCc3c1[nH]c1ccc(OC)cc31)C(=O)N2,.,3,.,1,.,.,.,.
C[C@@H]1CCCN1c1cccc2c1S(=O)(=O)N(C1CC1)CCCO2,.,-11,.,-2,.,.,.,.
Cc1ccc(C(=O)NNC(=S)NC(=O)c2ccc(Cl)cc2)cc1,3,20*,0,12*,1,1,13,7
CN(c1ccccc1)S(=O)(=O)c1cccc(NC(=O)CSc2ncc(C(F)(F)F)cc2Cl)c1,-1,20*,11,10.0*,10,4,26*,10*
O=[N+]([O-])c1ccc(O)c(/C=N/Nc2ccccn2)c1,14,24*,8,30*,29*,31*,48*,54*
COc1ccccc1NC(=O)CSc1nc2n[nH]c(C)c2c(=N)n1-c1ccccc1Cl,-1,8,12,3,.,.,.,.
Cc1cc2c(c(=O)o1)[C@@]1(C(=O)N(C)c3ccccc31)C1=C(CC(C)(C)CC1=O)O2,.,-13,.,3,.,.,.,.
Cc1[nH]c2ccccc2c1C(=O)COC(=O)c1c(-c2c(F)cccc2Cl)noc1C,4,26*,22,13*,5,2,32*,17*
CC(=O)C1(C(=O)Nc2cc(C)cc(C)c2)CC(c2ccccn2)=NO1 (configuration not stated),.,-20,.,-5,.,.,.,.
O=C(N[C@H](Cc1ccccc1)C(=O)N1CCN(c2ncccn2)CC1)[C@H]1O[C@@H](n2ccc(=O)[nH]c2=O)[C@H](O)[C@@H]1O,.,-28,.,-9,.,.,.,.
COC(=O)[C@]12C[C@H](CC(=O)NCc3ccc(OC)c(OC)c3)C(=O)N(Cc3cccc4ccccc34)C1=C[C@H](C(C)(C)C)O[C@@H]2C,.,20*,.,8.8*,7,3,29*,22*
C=CCN(Cc1ccc2c(c1)OCO2)C(C#CCCCC)C(C)C (configuration not stated),.,-1,.,-2,.,.,.,.
Cc1ccc(C2CC2C(=O)NNC(=S)Nc2cccc(Cl)c2)cc1 (configuration not stated),3,39*,14,22*,7,1,24*,11*
COc1ccc(N2C(=O)N3[C@H](c4ccc(Cl)cc4)[C@@H]4C(=O)N(C5CCCCC5)C(=O)[C@@H]4[C@]3(C)C2=O)cc1,3,14,32,1,.,.,.,.
CN(Cc1ccccc1)C(=O)OCc1cn(Cc2cccc(F)c2)nn1,.,-3,.,-2,.,.,.,.
O=C(NC(=S)Nc1ccc(S(=O)(=O)Nc2nccs2)cc1)c1ccc(F)c(F)c1,0,24*,-9,11*,4,1,12,6
CC(O)(c1ccc(F)c(F)c1)c1nc(-c2ccc3ccccc3c2)cs1 (configuration not stated),2,44*,31,22*,7,3,17,9.4*
SMILES,SENP1 FRET inh,ADAM10 inh,FAS-TE inh,ADAM17 inh,ADAM10 confirm,ADAM17 counter,ADAM10 ctr,ADAM17 confirm
COc1cccc(N2CCN(CC(=O)NCc3c(F)cccc3F)CC2)c1,.,-9,.,-3,.,.,.,.
Cc1ccc(S(=O)(=O)N/N=C/c2ccc(OS(=O)(=O)c3ccc(C)c([N+](=O)[O-])c3)cc2)cc1,4,26*,29,12*,8,2,36*,20*
O=C(CSc1nnc(-c2ccc(Cl)cc2)n1Cc1ccco1)Nc1cccc2ccccc12,.,-11,.,-1,.,.,.,.
COc1ccc(CCC(=O)Nc2nnc(C(C)(C)C)s2)cc1,-1,6,-6,-1,.,.,.,.
NC(=O)[C@H]1CC2(CC(c3cccc(NC(=O)COc4ccc(Cl)cc4)c3)=NO2)CN1C(=O)c1ccc(Cl)cc1 (some centres not stated),0,36*,13,14*,4,1,37*,22*
C[C@H](NC(=O)c1nc[nH]c1C(=O)N[C@@H](Cc1ccccc1)C(=O)OC(C)(C)C)C(=O)OC(C)(C)C,0,22*,18,10.0*,1,0,50*,24*
Cc1ccc(S(=O)(=O)N(C)C[C@@H]2OCc3ccccc3-c3c(n(C)c4ccccc34)C(=O)N([C@H](C)CO)C[C@@H]2C)cc1,2,27*,29,12*,9,2,39*,21*
CC(=O)Oc1cccc(NC(=O)c2cccc(C(=O)Nc3cccc(OC(C)=O)c3)c2)c1,-1,1,4,-1,.,.,.,.
CC(C)NC(=O)C1CCN(c2cncnc2)CC1,.,-8,.,-2,.,.,.,.
COC(=O)[C@]12C[C@H](CC(=O)NCc3cccc4ccccc34)C(=O)N(Cc3ccco3)C1=C[C@H](C(C)(C)C)O[C@@H]2C,.,24*,.,9.4*,8,3,32*,15*
CN(c1ccccc1)S(=O)(=O)c1cccc(NC(=O)CSc2nncn2C)c1,1,-8,-7,-2,.,.,.,.
